Shown are actives, neighbours in structure and some others; about 1.6% of the full set was active somewhere.
H9c2 protect – modulators protecting cardiomyocytes from myocardial damage; H9c2 cardiomyocytes, H2O2 injury protection, ATPLite, 2 h; protection from H2O2 cell death, % at 20 µM; 0.63% of 360,000 active;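 active = compounds giving at least 50% protection of heart cells from peroxide-induced death in the single-dose screen, raw or plate-pattern-corrected value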;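 also: 0% = DMSO wells with peroxide and 100% = DMSO wells without peroxide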
ASAP1 GAP inh – ASAP1 ArfGAP inhibition. ASAP1-stimulated ARF1 GTP hydrolysis, GDP FP detection. 0.19% of 360,000 active. inhibition, % at 16.5 µM; in the data active = inhibition above about 25%;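 also: 0% = vehicle with enzyme and substrate and 100% = no enzyme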
Target sequence (Q9ULH1 325-724 limits assumed): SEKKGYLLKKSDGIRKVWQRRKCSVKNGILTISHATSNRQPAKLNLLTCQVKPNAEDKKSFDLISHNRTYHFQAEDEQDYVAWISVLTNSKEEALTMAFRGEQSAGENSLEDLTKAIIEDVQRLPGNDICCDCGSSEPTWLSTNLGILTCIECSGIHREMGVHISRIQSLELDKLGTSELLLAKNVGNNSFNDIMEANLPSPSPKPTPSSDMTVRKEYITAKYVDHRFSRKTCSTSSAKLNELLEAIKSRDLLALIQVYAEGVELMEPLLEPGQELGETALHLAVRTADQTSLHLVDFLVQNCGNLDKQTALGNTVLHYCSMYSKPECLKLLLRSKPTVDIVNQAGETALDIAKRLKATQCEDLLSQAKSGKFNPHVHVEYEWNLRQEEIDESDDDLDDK
Neddyl block – inhibitors of human cullin neddylation | P61081+Q13564 | TR-FRET cullin neddylation, biochemical | inhibition, % at 25 µM | 0.58% of 360,000 active | AID 651699; in the data active = inhibition above about 36%
ARFGAP1 inh – inhibitors of rat ARFGAP1; Q62848; Arfgap1-stimulated ARF1 GTP hydrolysis, GDP FP detection; inhibition, % at 16.5 µM; 0.26% of 360,000 active; AID 651572;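 active = inhibition above a per-plate limit, mean inhibition of low control wells plus 3 SD, cut at about 25% in these data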;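 also: 0% = DMSO wells with enzyme and 100% = wells lacking Arfgap1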
Target sequence (Q62848 1-136 limits assumed): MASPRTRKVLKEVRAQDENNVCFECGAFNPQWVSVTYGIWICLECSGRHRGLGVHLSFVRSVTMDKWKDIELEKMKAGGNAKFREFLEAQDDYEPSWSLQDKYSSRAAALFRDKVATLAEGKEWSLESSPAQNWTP
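Material: rat Arfgap1 catalytic domain, aa 1-136; also added: human ARF1(Δ1-17)-GTP substrate; compound dosing: one concentration, 16.5 µM, DMSO 1.26%; incubation: GTP hydrolysis reaction 2 h at 25 °C; measured by: Tracer-displacement fluorescence polarization with EDTA stop, 620/688 nm; evaluation: % inhibition from polarization; repeats: one replicate per compound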
Neddyl inh conf – cullin neddylation inhibition, confirmation | TR-FRET cullin neddylation biochemical assay | calls only at 25 µM | AID 652217 | 13% of 1,800 active | shares compounds with Neddyl block; in the data active = inhibition above about 40%;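 also: neddylation substrate is the cullin 1 ring ligase complex with SKP2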
Active calls of the source: *.

COC(=O)c1cc2ccccc2c(-c2c(OC)c(C(=O)OC)cc3ccccc23)c1OC was read as H9c2 protect -6.5, ASAP1 GAP inh 0.7, Neddyl block 41.0*, ARFGAP1 inh -1.0 and Neddyl inh conf inactive.
`COc1ccc(C)cc1N(C(=O)c1snc(C(N)=O)c1N)C(C(=O)NC1CCCC1)c1ccc(F)cc1` (stereo not drawn) gave H9c2 protect -5.4, ASAP1 GAP inh 3.4, Neddyl block 43.3* and ARFGAP1 inh -0.6.
Screening CC1(Oc2ccccc2-c2ccn[nH]2)CCN(Cc2ccc(OC(F)(F)F)cc2)C1 (stereo not drawn) returned H9c2 protect -19.0, ASAP1 GAP inh 11.1, Neddyl block -6.9 and ARFGAP1 inh 2.0.
For Cc1nn(CCCC(=O)Nc2cc(Oc3ccccc3)cc([N+](=O)[O-])c2)c(C)c1[N+](=O)[O-] the results were H9c2 protect -5.8, ASAP1 GAP inh 6.6, Neddyl block -25.9 and ARFGAP1 inh 14.5.
`O=c1[nH]c(-c2ccccc2)cn1C1CCN(Cc2ccc(-c3nc4ccccc4nc3-c3ccccc3)cc2)CC1` gave ASAP1 GAP inh 10.7 and ARFGAP1 inh -2.6.
For CCOC(=O)N(C)[C@H]1C[C@H]2c3[nH]c4c(-c5ccccc5)cccc4c3CCN2C(=O)[C@H]1[C@H](C)O the results were ASAP1 GAP inh 1.5 and ARFGAP1 inh 8.6.
Screening Cc1ccc2nc3n(c(=O)c2c1)-c1ccccc1C(=O)NC3CC(C)C (stereo not drawn) returned ASAP1 GAP inh -1.8 and ARFGAP1 inh 10.2.
Screening CCOc1ccc(NC(=O)CN(C)C(=O)Cc2n[nH]c(=O)c3ccccc23)cc1OCC returned H9c2 protect 59.2*, ASAP1 GAP inh 12.4, Neddyl block -22.7 and ARFGAP1 inh 0.0.
For O=C(NCCc1ccccc1Cl)[C@@H]1CCCN1C(=O)[C@@H](NS(=O)(=O)c1ccc(F)cc1F)c1ccccc1 the results were ASAP1 GAP inh -7.2 and ARFGAP1 inh -6.0.
CCCc1cc(=O)oc2c(C)c3occ(C)c3cc12 was read as H9c2 protect -6.2, ASAP1 GAP inh -3.3, Neddyl block 40.0*, ARFGAP1 inh -2.2 and Neddyl inh conf inactive.
`CC(=O)NC(c1cc(Cl)c2cccnc2c1O)C(C)C` (stereo not drawn) gave H9c2 protect 29.7, ASAP1 GAP inh 5.2, Neddyl block -27.2 and ARFGAP1 inh 5.0.
Screening Cc1ccccc1Nc1cc2ccccc2c(=O)[nH]1 returned H9c2 protect -36.2 and Neddyl block -9.9.
`c1ccc(CN2CCN(c3nc(N4CCOCC4)c4ccccc4n3)CC2)cc1` gave H9c2 protect 10.5, ASAP1 GAP inh -9.6, Neddyl block 32.3 and ARFGAP1 inh -5.2.
For CC1Oc2ccc(C#N)cc2N(Cc2ccc(F)cc2)C1=O (stereo not drawn) the results were H9c2 protect 2.9 and Neddyl block 2.4.
COc1cc(-c2cc(NC=O)c3ncc(-c4ccccc4)n3c2)cc(OC)c1OC was read as H9c2 protect 96.0*, ASAP1 GAP inh 4.8, Neddyl block 16.7 and ARFGAP1 inh 6.3.
For COC(=O)C1=C(C)N(C)C(=NCC2CC2)NC1c1cccc(F)c1 (stereo not drawn) the results were ASAP1 GAP inh -9.0 and ARFGAP1 inh -11.5.
COC(=O)C1CCN(Cc2cn(-c3ccccc3)nc2-c2ccc3c(c2)OCO3)CC1 was read as H9c2 protect -5.9, ASAP1 GAP inh -18.2, Neddyl block 40.1*, ARFGAP1 inh -8.3 and Neddyl inh conf inactive.
`O=C(CSc1nc(-c2ccccc2)cc(C(F)(F)F)n1)N1CCOCC1` gave H9c2 protect 6.8, ASAP1 GAP inh -1.2, Neddyl block -5.4 and ARFGAP1 inh -11.0.
For Cc1cc(C)c2c(N)c(C(=O)c3cccc(Cl)c3)sc2n1 the results were H9c2 protect 20.0, ASAP1 GAP inh 6.1, Neddyl block 37.5*, ARFGAP1 inh 2.7 and Neddyl inh conf inactive.
O=C(C[C@H]1C/C=C\CC[C@H](Cc2ccc(F)cc2)C(=O)O[C@H](c2ccccc2)CNC1=O)N[C@H](CO)Cc1ccccc1 was read as H9c2 protect 90.2*, ASAP1 GAP inh 2.1, Neddyl block 5.5 and ARFGAP1 inh 13.6.
`NC(=O)c1nsc(C(=O)N(Cc2ccco2)C(C(=O)NCc2ccccc2)c2ccc(O)cc2)c1N` (stereo not drawn) gave H9c2 protect 57.6*, ASAP1 GAP inh -9.4, Neddyl block 18.0 and ARFGAP1 inh 7.0.
O=C(NNc1nc2c(F)cccc2s1)C1=COCCO1 was read as H9c2 protect -6.8, ASAP1 GAP inh -4.2, Neddyl block 6.2 and ARFGAP1 inh 1.8.
For Cc1coc2c(C)c3oc(=O)cc(-c4ccccc4)c3cc12 the results were H9c2 protect -5.3, ASAP1 GAP inh -2.0, Neddyl block 26.3 and ARFGAP1 inh -3.2.
c1cn2c(-c3ccoc3)cncc2n1 was read as H9c2 protect -0.1, ASAP1 GAP inh -5.5, Neddyl block 41.5*, ARFGAP1 inh 13.3 and Neddyl inh conf active.
Screening Nc1[nH]c(C(=O)c2ccc(Br)cc2)c(-c2ccc(F)cc2)c1C(=O)NCCc1c[nH]c2ccccc12 returned ASAP1 GAP inh 2.4 and ARFGAP1 inh 0.3.
For COCc1cc(N2CCN(C(=O)OC(C)(C)C)C[C@H]2C)ccc1N1CCS(=O)(=O)CC1 the results were ASAP1 GAP inh -14.3 and ARFGAP1 inh -12.3.
Screening CCOC(=O)c1[nH]c2ccc(OC)cc2c1NC(=O)c1ccccc1C(=O)O returned H9c2 protect -4.2, ASAP1 GAP inh -6.0, Neddyl block 42.9*, ARFGAP1 inh 1.8 and Neddyl inh conf inactive.
CCOC(=O)c1cccc(NC(=O)CSc2nc3ccccc3c(=O)n2CCOC)c1 was read as H9c2 protect 68.9*, ASAP1 GAP inh -0.1, Neddyl block -2.1 and ARFGAP1 inh 7.1.
Screening CCc1cc(=O)oc2c(C)c(OCC(=O)N3CCC(C(=O)O)CC3)ccc12 returned H9c2 protect -2.2, ASAP1 GAP inh 7.5, Neddyl block 42.5*, ARFGAP1 inh -1.9 and Neddyl inh conf active.
CCc1ccc(S(=O)(=O)c2n[nH]n3c2nc(=O)c2ccccc23)cc1 was read as H9c2 protect 4.9, ASAP1 GAP inh -7.7, Neddyl block 45.8*, ARFGAP1 inh -16.1 and Neddyl inh conf inactive.
For O=C1CCCc2ccccc2N1Cc1ccccc1Cl the results were H9c2 protect -0.3, ASAP1 GAP inh -11.7, Neddyl block 5.0 and ARFGAP1 inh 25.1*.
Cc1cc(=O)c2c([nH]1)c(C)cc1[nH]c(C)c(C)c12 was read as H9c2 protect 10.8, ASAP1 GAP inh -1.6, Neddyl block 42.9* and ARFGAP1 inh -5.2.
`CC(=O)c1ccc(S(=O)(=O)NCC2CCN(C(=O)C(=O)c3cc4ccccc4o3)CC2)cc1` gave ASAP1 GAP inh -4.7 and ARFGAP1 inh 13.6.

Screens from PubChem.
